Measurements as given in ChEMBL document CHEMBL2331353, “Synthesis and biological evaluation of some novel resveratrol amide derivatives as potential anti-tumor agents” (Eur J Med Chem, 2013).
pIC50: −log10 of the molar value. Activity calls are given as the source filed them. The rule behind the calls is not given here.

Legend:
[1] = target: T1, Prostaglandin G/H synthase 2 (Mus musculus, UniProt Q05769); test: Inhibition of COX-2 in mouse RAW264.7 cells assessed as decrease in LPS-induced PGE2 production; format: cell-based
T1 sequence (Q05769 whole entry): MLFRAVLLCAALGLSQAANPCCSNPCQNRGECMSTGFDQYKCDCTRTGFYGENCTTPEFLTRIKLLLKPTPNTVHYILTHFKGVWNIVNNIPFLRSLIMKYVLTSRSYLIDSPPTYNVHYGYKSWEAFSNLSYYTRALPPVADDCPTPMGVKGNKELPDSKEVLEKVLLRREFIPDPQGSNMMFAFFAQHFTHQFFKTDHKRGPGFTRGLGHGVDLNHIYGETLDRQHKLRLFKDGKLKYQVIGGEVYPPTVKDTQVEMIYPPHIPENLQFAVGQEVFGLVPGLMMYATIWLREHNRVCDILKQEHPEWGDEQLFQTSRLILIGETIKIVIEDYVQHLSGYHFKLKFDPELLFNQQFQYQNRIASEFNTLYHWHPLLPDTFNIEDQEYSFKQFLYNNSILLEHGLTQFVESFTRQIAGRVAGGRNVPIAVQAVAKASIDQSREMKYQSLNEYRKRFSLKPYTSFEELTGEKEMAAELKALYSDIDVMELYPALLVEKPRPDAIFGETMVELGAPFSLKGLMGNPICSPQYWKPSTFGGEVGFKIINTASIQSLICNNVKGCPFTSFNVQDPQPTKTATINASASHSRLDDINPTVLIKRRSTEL

[2] = target: T2, Prostaglandin G/H synthase 2 (Homo sapiens, UniProt P35354); test: Inhibition of COX-2 (unknown origin) by chemiluminescence assay
T2 sequence (P35354 whole entry): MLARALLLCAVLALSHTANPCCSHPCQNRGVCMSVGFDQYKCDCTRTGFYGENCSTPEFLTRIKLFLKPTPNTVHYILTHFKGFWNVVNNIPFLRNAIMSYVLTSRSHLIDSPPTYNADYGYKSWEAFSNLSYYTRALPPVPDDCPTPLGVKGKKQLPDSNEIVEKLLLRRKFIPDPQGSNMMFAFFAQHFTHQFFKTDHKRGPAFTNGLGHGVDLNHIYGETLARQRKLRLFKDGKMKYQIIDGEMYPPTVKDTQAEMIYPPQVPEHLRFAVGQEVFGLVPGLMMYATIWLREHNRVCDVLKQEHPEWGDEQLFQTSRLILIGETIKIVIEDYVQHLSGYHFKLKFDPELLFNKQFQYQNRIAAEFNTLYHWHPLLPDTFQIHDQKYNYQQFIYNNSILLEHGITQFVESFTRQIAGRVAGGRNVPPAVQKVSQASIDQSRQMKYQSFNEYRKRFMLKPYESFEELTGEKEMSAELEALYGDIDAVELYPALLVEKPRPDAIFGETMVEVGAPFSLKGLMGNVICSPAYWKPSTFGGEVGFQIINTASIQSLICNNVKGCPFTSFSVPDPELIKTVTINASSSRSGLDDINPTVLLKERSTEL

[3] = system: RAW264.7; test: Inhibition of LPS-induced COX-2 expression in mouse RAW264.7 cells at >0.5 uM treated for 15 mins before LPS challenge measured after 18 hrs by Western blot analysis; format: functional, cell-based
In short: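 RAW 264.7 cells (5×10^5) incubated 24 h in 12-well plates. Compound pretreatment at 0.5, 1.0 or 1.5 µM for 15 min, then LPS 1 µg/mL for 18 h. Cells lysed in lysis buffer. COX-2 protein detected by Western immunoblot.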

[4] = system: B16-F10; test: Antitumor activity against mouse B16F10 cells assessed as inhibition of cell proliferation after 48 hrs by MTT assay; format: functional, cell-based; conditions: B16-F10, 48 h
In short: (§1)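 Cells grown to log phase in RPMI 1640 with 10% FBS, seeded at 2×10^4 cells/mL and preincubated 24 h at 37 °C, 5% CO2. Compounds at preset concentrations added (6 wells), celecoxib as positive reference, 48 h exposure. MTT (2.5 mg/mL in PBS) for 4 h, then SDS/isobutanol/HCl extraction overnight at 37 °C. OD read at 570 nm. Triplicate wells per concentration, at least three independent runs.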

[5] = target: Prostaglandin G/H synthase 1 (Homo sapiens, UniProt P23219); test: Inhibition of COX-1 (unknown origin) by chemiluminescence assay
Prostaglandin G/H synthase 1, sequence (P23219 whole entry): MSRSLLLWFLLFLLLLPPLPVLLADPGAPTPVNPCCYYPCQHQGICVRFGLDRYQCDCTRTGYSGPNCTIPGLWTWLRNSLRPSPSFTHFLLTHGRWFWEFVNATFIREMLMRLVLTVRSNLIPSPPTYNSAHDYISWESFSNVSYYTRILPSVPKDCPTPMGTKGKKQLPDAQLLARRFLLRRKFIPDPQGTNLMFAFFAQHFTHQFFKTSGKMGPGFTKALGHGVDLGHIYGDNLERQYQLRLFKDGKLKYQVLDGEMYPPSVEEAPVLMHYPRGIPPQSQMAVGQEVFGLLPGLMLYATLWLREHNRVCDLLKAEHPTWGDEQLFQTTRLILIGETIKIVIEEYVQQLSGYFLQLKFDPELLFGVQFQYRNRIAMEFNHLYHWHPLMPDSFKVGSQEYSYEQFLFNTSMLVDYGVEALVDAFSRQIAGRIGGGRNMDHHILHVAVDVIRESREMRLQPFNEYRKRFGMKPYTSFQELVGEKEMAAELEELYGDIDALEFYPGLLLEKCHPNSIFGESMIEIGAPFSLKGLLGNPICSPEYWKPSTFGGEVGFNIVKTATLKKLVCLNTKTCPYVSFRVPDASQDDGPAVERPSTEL

[6] = system: A549; test: Antitumor activity against human A549 cells assessed as inhibition of cell proliferation after 48 hrs by MTT assay; format: functional, cell-based; conditions: A549, 48 h; in short: as §1
[7] = system: MCF7; test: Antitumor activity against human MCF7 cells assessed as inhibition of cell proliferation after 48 hrs by MTT assay; format: functional, cell-based; conditions: MCF7, 48 h; in short: as §1

| pIC50 [1] | pIC50 [2] | pIC50 [4] | pIC50 [5] | pIC50 [6] | pIC50 [7] | Compound | inhibition [3] |
| --- | --- | --- | --- | --- | --- | --- | --- |
| 5.61 | 5.17 | 5.12 | < 4.30 | 5.24 | 5.36 | COc1ccc(/C=C/c2cc(OC)cc(OC)c2/C=C/C(=O)N2CCCCC2C)cc1 (configuration not stated) | – |
| 6.34 | 5.84 | 5.33 | 4.39 | 5.68 | 5.31 | COc1ccc(/C=C/c2cc(OC)cc(OC)c2/C=C/C(=O)N2CCC(Cl)CC2)cc1 | – |

The remaining lines, values behind:

| Compound | pIC50 [1] | pIC50 [2] | pIC50 [4] | pIC50 [5] | pIC50 [6] | pIC50 [7] | inhibition [3] |
| --- | --- | --- | --- | --- | --- | --- | --- |
| CCCCNC(=O)/C=C/c1c(/C=C/c2ccc(OC)cc2)cc(OC)cc1OC | 6.55 | 5.99 | 5.68 | < 4.30 | 5.73 | 5.88 | Active |
| COc1ccc(/C=C/c2cc(OC)cc(OC)c2/C=C/C(=O)NCc2ccco2)cc1 | 5.50 | 5.01 | 5.00 | 4.54 | 5.19 | 5.27 | – |
| COc1ccc(/C=C/c2cc(OC)cc(OC)c2/C=C/C(=O)NC2CC2)cc1 | 5.15 | 4.89 | 4.99 | < 4.30 | 5.06 | 5.40 | – |
| COc1ccc(/C=C/c2cc(OC)cc(OC)c2/C=C/C(=O)N2CC(C)CC(C)C2)cc1 (configuration not stated) | 6.24 | 5.70 | 5.49 | 4.35 | 5.64 | 5.80 | – |
